SMILES strings stand for the structures. Some results are limits rather than exact numbers.

One test relates to HT-29. Briefly: Cytotoxicity against human HT-29 cells assessed as growth inhibition after 48 hrs by resazurin assay. It is filed as functional, cell-based. Particulars: for IC50: HT-29, 48 h. In short, it runs like this:
(§1)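 HCT116 or HT29 seeded at 2000 cells/well, grown 24 h, then given fresh complete McCoy's 5A (5% FBS, 0.1% DMSO final) containing serial compound concentrations for 48 h. Resazurin was added for 16 h and fluorescence read at ex 544/em 595 nm as a measure of living cells. IC50 was calculated by the Logit approach; values are mean ± SD.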

The test system of another test is HCT-116. As to the kind of experiment: Cytotoxicity against human HCT116 cells assessed as growth inhibition after 48 hrs by resazurin assay. It is filed as functional, cell-based. Particulars: for IC50: HCT-116, 48 h. The method, boiled down: as §1
Background: Alamar Blue is a resazurin reagent that responds to reducing activity.

For the compound `CCCNc1nc(/C=C/c2cc(OC)c(OC)c(OC)c2)cc(/C=C/c2cc(OC)c(OC)c(OC)c2)n1`, the IC50 (usually the midpoint of a concentration-inhibition curve) in the test on HT-29 was over 100 µM. Further, in the test on HCT-116, the “growth inhibition (GI)” value is “Dose-dependent effect” and the IC50 worked out at 21.9 µM.

With `COc1ccc(/C=C/c2cc(/C=C/c3ccc(OC)c(OC)c3)nc(NCCCO)n2)cc1OC`, in the test on HT-29, the “growth inhibition (GI)” value was “Dose-dependent effect” and the IC50 is 12.8 µM. Moreover, in the test on HCT-116, the “growth inhibition (GI)” value is “Dose-dependent effect” and the IC50 was found to be 9.9 µM.

Consider `COc1cc(/C=C/c2cc(/C=C/c3cc(OC)c(OC)c(OC)c3)nc(NCCCO)n2)cc(OC)c1OC`, for which, in the test with HT-29, the “growth inhibition (GI)” value was “Dose-dependent effect” and the IC50 came out at 12.4 µM. In the test on HCT-116, the “growth inhibition (GI)” value is “Dose-dependent effect” and the IC50 worked out at 7.4 µM.

Source of the values: ChEMBL document CHEMBL2413001, “Exploring pyrimidine-substituted curcumin analogues: design, synthesis and effects on EGFR signaling” (Bioorg Med Chem, 2013).
